Screening data: PubChem, The Scripps Research Institute Molecular Screening Center
This is a sample that favours compounds with a hit; in the whole collection about 3.1% have one here.
OX1R antag-1 = antagonists of human orexin 1 receptor (OX1R). Orexin/Hypocretin receptor type 1 (Homo sapiens), O43613. OX1R-expressing cells, FRET antagonist read-out. inhibition, % at 6.6 µM. 330,000 tested, 1.8% active. AID 485270, 2010; in the data active = inhibition mostly above about 38%, no sharp cut-off; inactive = mostly below about 40%;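 note: 0% = agonist challenge alone and 100% = reference antagonist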
GalR3 antag = GalR3 antagonists in HEK293 cells, primary screen, cell-based, fluorescence readout | Galanin receptor type 3 (Homo sapiens), O60755 | inhibition, % at 3 µM | HEK293 GalR3-CNG cAMP membrane potential fluorescence; galR3 body fused to GalR1 C-terminus | 360,000 tested, 0.44% active;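 active = inhibition above the screen-wide average plus 3 SD, cut at about 13% in these data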;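 note: forskolin and galanin both at EC90 stimulate the cells; cAMP rise reported by CNG channel membrane potential dye signal; 0% = forskolin plus galanin with DMSO and 100% = forskolin alone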
OX1R antag-2 = OX1R (HCRTR1) antagonists, primary screen, fluorescence, CHO/OX1R cells, Fluo-8 calcium, orexin A; 330,000 tested, 0.43% active; Fluo-8 calcium fluorescence; AID 434989, 2010; inhibition, % at 5 µM; Orexin/Hypocretin receptor type 1 (Homo sapiens), O43613;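 active = inhibition above its plate's threshold, mean inhibition of all tested compounds on the plate plus 3 SD, cut at about 37% in these data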;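 note: 0% = orexin A challenge wells and 100% = SB-334867-A antagonist wells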
GPR7 antagonist = GPR7 receptor antagonists, primary screen, cell-based, fluorescence, single concentration; Neuropeptides B/W receptor type 1 (Homo sapiens), P48145; GPR7-expressing cells, fluorescence antagonist assay; AID 1861, 2009; inhibition, % at 4.4 µM; 290,000 tested, 1.1% active; in the data active = inhibition above about 16%, passing the limit was not always enough;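 note: cells stimulated with the agonist NPW; 0% = agonist with vehicle and 100% = vehicle without agonist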
Target sequence (P48145 whole entry, looked up): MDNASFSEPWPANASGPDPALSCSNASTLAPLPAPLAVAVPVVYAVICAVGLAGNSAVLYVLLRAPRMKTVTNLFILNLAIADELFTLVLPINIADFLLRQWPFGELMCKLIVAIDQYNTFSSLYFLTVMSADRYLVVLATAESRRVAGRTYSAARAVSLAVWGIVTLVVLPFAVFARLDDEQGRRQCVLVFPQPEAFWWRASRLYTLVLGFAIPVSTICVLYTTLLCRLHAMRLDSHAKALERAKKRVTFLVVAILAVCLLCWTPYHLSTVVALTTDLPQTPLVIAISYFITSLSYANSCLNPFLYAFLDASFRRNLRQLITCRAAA
CHO parental Ca = ATP-evoked calcium signal inhibitors, parental CHO, primary screen, counter-screen for OX1R antagonist project, cell-based, fluorescence, Fluo-8 calcium dye; AID 463079, 2010; 330,000 tested, 0.63% active; inhibition, % at 5.6 µM; parental CHO-K1, ATP-induced calcium, Fluo-8 fluorescence;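 active = inhibition above that plate's mean sample inhibition plus 3 SD, cut at about 26% in these data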;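 note: 0% = ATP-challenged DMSO wells and 100% = DMSO wells without ATP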
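Material: Parental CHO cells | Reagent: ATP | Compound dosing: Single nominal dose of 5.6 µM per compound | Detection: Intracellular calcium via Fluo-8 no-wash fluorescent dye | Read-out: % inhibition of ATP-induced calcium mobilization | Benchmarks: Low control ATP plus DMSO, high control DMSO only | Replicates: Singlicate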
GalR3 conf = GalR3 antagonist hit confirmation, cell-based, fluorescence, triplicate; shares compounds with GalR3 antag; HEK293 GalR3 CNG cAMP biosensor, membrane potential fluorescence; galR3 fused to GalR1 carboxy tail; challenged with forskolin and galanin at EC90; inhibition, % at 3 µM; 1,600 tested, 59% active; AID 652245, 2013;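 active = inhibition above the primary screen's cutoff, the mean inhibition of all screened compounds plus 3 SD, cut at about 13% in these data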;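 note: 0% = forskolin plus galanin and 100% = forskolin alone with DMSO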
CNG parental = nonspecific cAMP agonists in parental HEK-CNG cells, counter-screen for GalR3 antagonist project, cell-based, fluorescence, high throughput; shares compounds with GalR3 antag; HEK293-CNG parental cells, cAMP membrane potential fluorescence; normalised: DMSO wells 0%, forskolin wells 100%; activation, % at 3 µM; 1,600 tested, 10% active; in the data active = activation above about 1.3%
* marks the source's active call; other numbers are inactive results; / = not tested or not shown.

SMILES | OX1R antag-1 | GalR3 antag | OX1R antag-2 | GPR7 antagonist | CHO parental Ca | GalR3 conf | CNG parental
O=C(O)c1ccc(Nc2cnc3ccccc3n2)cc1 | 18.4 | -3.9 | -3.6 | -7.1 | -3.4 | / | /
O=C1c2cccc(OCc3ccc(F)cc3)c2CCN1Cc1ccc(F)cc1 | 19.7 | 19.6* | -11.3 | 4.8 | 6.5 | 38.3* | 0.4
CC(=O)C1(C)C(=O)N(c2ccc(C)cc2)C(=O)N1c1ccc(C)cc1 (stereo unspecified) | / | -2.5 | / | / | / | / | /
O=C1CC[C@H](OCc2ccccc2)CCN1[C@H](CSc1ccccc1)Cc1ccccc1 | 16.2 | -6.6 | -5.2 | 13.8 | -10.4 | / | /
CC(C)CN(C(=O)CCNC(=O)c1ccc([N+](=O)[O-])cc1)C1CCS(=O)(=O)C1 (stereo unspecified) | 35.1 | -4.2 | -12.3 | / | -12.6 | / | /
C[C@H](O)[C@@H]1CN2CCc3c([nH]c4ccccc34)[C@@H]2C[C@@H]1N(C)CC1CCCCC1 | / | -6.7 | / | / | / | / | /
CC1CN(C)C(C)C/C1=N/Oc1ccccc1[N+](=O)[O-] (stereo unspecified) | 27.1 | 13.2* | 0.9 | -0.3 | -2.3 | 2.7 | 0.4
COc1ccc(/C=C2\SC(=O)N(CCNC(=O)C3=COCCO3)C2=O)cc1 | 23.1 | 31.0* | -10.5 | / | -17.3 | 20.6* | 0.5
Cc1c(C(C)(C)O)[nH]c2ccc(C(F)(F)F)cc12 | 7.2 | -7.4 | -8.6 | -8.4 | -11.8 | / | /
CCOC(=O)c1oc2c(c1C)/C(=N/O)CCC2 | 14.3 | 13.2* | -1.0 | 3.1 | -8.3 | 1.7 | 0.0
COc1ccccc1-c1cc(C(F)(F)F)c(C#N)c(=O)[nH]1 | 10.1 | -4.7 | -10.8 | -11.2 | -2.2 | / | /
CCC(C)(C)n1nnnc1CN(Cc1cc2cc(OC)c(OC)cc2[nH]c1=O)C1CCCC1 | 31.1 | 17.7* | -14.9 | 6.9 | -1.7 | 1.6 | 0.5
C[C@H]1CN(c2ccc(N3CCN(C(=O)OC(C)(C)C)C[C@@H]3C)cc2C#N)CCN1Cc1ccccc1 | / | -0.9 | / | / | / | / | /
COc1ccc(CNC(=O)CN(Cc2ccccc2)C(=O)CCC(=O)Nc2nccs2)cc1 | 15.5 | -10.4 | -26.1 | -1.8 | -14.5 | / | /
N#C/C(=C(/O)CCl)c1nc2c(s1)CCc1ccccc1-2 | 54.7 | -6.4 | -16.7 | 2.2 | -3.7 | / | /
Cc1cc(=S)c2cccc(C)c2[nH]1 | 9.1 | 21.4* | -14.9 | -5.8 | 4.1 | 29.7* | 0.1
COc1ccccc1NS(=O)(=O)c1ccc(N/N=C(\C)C(C)C)c([N+](=O)[O-])c1 | 41.8 | 33.5* | 15.2 | -12.6 | 0.0 | 12.9* | -1.5
O=C(Nc1ccc(S(=O)(=O)NCC2CCCO2)cc1)c1ccc(Cl)cc1[N+](=O)[O-] (stereo unspecified) | 8.6 | -2.9 | 0.0 | 7.3 | -4.7 | / | /
O=C(c1cccc(S(=O)(=O)N2CCN(c3ccc(F)cc3)CC2)c1)N1CCCC(C(F)(F)F)C1 (stereo unspecified) | 19.8 | 99.0* | -3.9 | / | 37.4* | 94.7* | -0.8
Cc1ccc(S(=O)(=O)c2cc3c(=O)n4ccccc4nc3n(CCCN3CCOCC3)c2=N)cc1C | 25.9 | -0.9 | -18.1 | -13.2 | -25.2 | / | /
CCNC(=O)CON=C1c2ccccc2-c2ccccc21 | 60.2 | -1.8 | -14.3 | -9.0 | -8.6 | / | /
Nc1ncnc2c1ncn2[C@@H]1O[C@H](C(=O)N[C@H]2c3ccccc3C[C@H]2O)[C@@H](O)[C@H]1O | / | 20.1* | / | / | / | 31.4* | 1.3*
CCN(CC(=O)Nc1ccc(NC(C)=O)cc1)CC(=O)Nc1ccccc1C(=O)c1ccccc1 | 0.9 | 16.7* | -13.3 | 0.3 | -15.8 | 4.2 | 0.4
COc1ccc(OC)c(NC(=O)c2cc(S(=O)(=O)NCc3ccco3)ccc2F)c1 | 22.7 | -4.2 | 24.6 | -7.5 | -14.6 | / | /
CCCOC1CCCN(C(=O)c2cc(COc3c(F)cccc3F)on2)C1 (stereo unspecified) | 22.2 | -1.9 | -15.1 | -4.8 | -8.6 | / | /
COc1cccc(NC(=O)N2CCCC2C(=O)NCc2ccco2)c1 (stereo unspecified) | 0.4 | -12.3 | 5.3 | 2.8 | 0.3 | / | /
Nc1ncnc2c1ncn2[C@@H]1O[C@H](CNCc2ccc(-c3cc(C(F)(F)F)ccc3Cl)o2)[C@@H](O)[C@H]1O | 0.1 | 41.9* | -9.2 | / | -16.4 | 54.3* | 0.4
